Measurements as given in ChEMBL document CHEMBL1811790, “Oxadiazole derivatives containing 1,4-benzodioxan as potential immunosuppressive agents against RAW264.7 cells” (Bioorg Med Chem, 2011).
The source made the active and inactive calls. No cut-off for these calls is given here.

Legend:
RAW264.7 [1] = assay: Acute toxicity in mouse RAW264.7 cells assessed as OD540 absorbance incubated for 24 hrs by MTT assay; type: cell-based; conditions: raw264.7, 24 h
Method in brief: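 RAW264.7 cells kept in DMEM with 5% FBS, 100 U/mL penicillin and streptomycin, at 37 °C in humidified 5% CO2. Compounds were added at the indicated concentrations for 24 h. MTT reagent (5 mg/mL stock) was then added for 4 h, supernatants were aspirated and formazan crystals were dissolved for reading. Control and blank wells received 0.1% DMSO.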

RAW264.7 [2] = assay: Immunosuppressive activity in mouse RAW264.7 cells assessed as inhibition of LPS-induced nitric oxide production incubated for 24 hrs by Griess method; type: functional
Method in brief: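 Murine macrophage-like RAW264.7 cells were activated with LPS. Control wells (LPS only) and blank wells (cells only) each received 0.1% DMSO vehicle.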

[3] = biological target: T1, Nitric oxide synthase, inducible (Mus musculus, UniProt P29477); assay: Inhibition of iNOS in mouse RAW264.7 cells assessed as conversion of L-citrulline to L-arginine incubated for 30 mins by scintillation counting; type: cell-based; conditions: in the assay text read “conversion of L-arginine to L-citrulline” for “conversion of L-citrulline to L-arginine”
T1 sequence (P29477 whole entry): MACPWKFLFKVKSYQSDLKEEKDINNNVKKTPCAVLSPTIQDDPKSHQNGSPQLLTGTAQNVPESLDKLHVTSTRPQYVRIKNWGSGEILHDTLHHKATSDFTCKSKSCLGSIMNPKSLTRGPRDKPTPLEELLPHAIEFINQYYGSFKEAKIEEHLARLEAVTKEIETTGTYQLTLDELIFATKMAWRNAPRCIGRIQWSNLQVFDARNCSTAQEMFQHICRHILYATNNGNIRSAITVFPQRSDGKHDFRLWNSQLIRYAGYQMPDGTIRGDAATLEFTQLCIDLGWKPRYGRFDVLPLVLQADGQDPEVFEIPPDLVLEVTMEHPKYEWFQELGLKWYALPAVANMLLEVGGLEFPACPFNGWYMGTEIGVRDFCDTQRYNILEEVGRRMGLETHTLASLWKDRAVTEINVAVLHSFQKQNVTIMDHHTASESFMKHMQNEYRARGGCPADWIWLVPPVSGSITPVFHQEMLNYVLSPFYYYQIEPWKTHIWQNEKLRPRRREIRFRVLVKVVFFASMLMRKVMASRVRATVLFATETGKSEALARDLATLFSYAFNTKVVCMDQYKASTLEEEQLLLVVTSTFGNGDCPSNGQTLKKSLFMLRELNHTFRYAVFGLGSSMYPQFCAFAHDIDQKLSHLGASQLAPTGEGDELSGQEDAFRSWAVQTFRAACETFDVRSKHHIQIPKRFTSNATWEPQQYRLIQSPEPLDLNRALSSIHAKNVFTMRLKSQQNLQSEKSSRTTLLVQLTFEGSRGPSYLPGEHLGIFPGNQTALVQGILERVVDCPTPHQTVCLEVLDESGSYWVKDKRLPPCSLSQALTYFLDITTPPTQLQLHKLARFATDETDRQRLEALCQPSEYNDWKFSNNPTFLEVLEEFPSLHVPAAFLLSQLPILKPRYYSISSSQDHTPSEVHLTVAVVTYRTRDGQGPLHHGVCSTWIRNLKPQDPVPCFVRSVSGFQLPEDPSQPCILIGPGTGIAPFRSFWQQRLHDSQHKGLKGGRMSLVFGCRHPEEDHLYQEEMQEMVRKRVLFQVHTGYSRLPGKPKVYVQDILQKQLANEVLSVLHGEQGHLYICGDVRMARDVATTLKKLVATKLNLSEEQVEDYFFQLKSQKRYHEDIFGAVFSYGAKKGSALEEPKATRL
Method in brief: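 Crude enzyme was the supernatant of collected RAW264.7 cells, adjusted to 50 mM Tris and 100 µM dithiothreitol final. Enzyme was incubated 30 min with NADPH, compound, L-[3H]-arginine (10 µCi/mL stock) and Tris pH 7.5. The reaction was stopped with 0.1 M buffer pH 5.0 containing 2 mM EDTA and 2 mM EGTA, then stirred 5 min with Dowex 50W-8X. L-[3H]-citrulline in the supernatant was read by scintillation counting.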

RAW264.7 [4] = assay: Inhibition of iNOS mRNA expression in mouse RAW264.7 cells by RT-PCR; type: functional, cell-based

## O=[N+]([O-])c1ccccc1-c1nnc(-c2ccc3c(c2)OCCO3)o1
RAW264.7 [1]
  deltaA: 0.3
RAW264.7 [2]
  inhibition (INH): 3.65%

## c1cncc(-c2nnc(-c3ccc4c(c3)OCCO4)o2)c1
RAW264.7 [1]
  deltaA: 1.31
RAW264.7 [2]
  inhibition (INH): 37.66%
[3]
  IC50: 50 nM
RAW264.7 [4]
  inhibition: Active

## c1ccc(OCc2nnc(-c3ccc4c(c3)OCCO4)o2)cc1
RAW264.7 [1]
  deltaA: 0.36
RAW264.7 [2]
  inhibition (INH): 6.98%

## C(=C\c1nnc(-c2ccc3c(c2)OCCO3)o1)/c1ccccc1
RAW264.7 [1]
  deltaA: 1.15
RAW264.7 [2]
  inhibition (INH): 25.54%
[3]
  IC50: 90 nM
RAW264.7 [4]
  inhibition: inactive

## Brc1ccc(Cc2nnc(-c3ccc4c(c3)OCCO4)o2)cc1
RAW264.7 [1]
  deltaA: 0.99
RAW264.7 [2]
  inhibition (INH): -8.53%

## Clc1ccccc1-c1nnc(-c2ccc3c(c2)OCCO3)o1
RAW264.7 [1]
  deltaA: 1.45
RAW264.7 [2]
  inhibition (INH): -57.48%

## c1ccc(CCc2nnc(-c3ccc4c(c3)OCCO4)o2)cc1
RAW264.7 [1]
  deltaA: 0.1
RAW264.7 [2]
  inhibition (INH): 3.71%

## COc1cc(-c2nnc(-c3ccc4c(c3)OCCO4)o2)cc(OC)c1OC
RAW264.7 [1]
  deltaA: 1.02
RAW264.7 [2]
  inhibition (INH): 20.03%
[3]
  IC50: 120 nM
RAW264.7 [4]
  inhibition: inactive

## Clc1ccc(Cc2nnc(-c3ccc4c(c3)OCCO4)o2)cc1
RAW264.7 [1]
  deltaA: 0.63
RAW264.7 [2]
  inhibition (INH): 28.11%

## c1ccc(-c2nnc(-c3ccc4c(c3)OCCO4)o2)cc1
RAW264.7 [1]
  deltaA: 1.5
RAW264.7 [2]
  inhibition (INH): 5.08%
[3]
  IC50: 2350 nM

## Brc1cncc(-c2nnc(-c3ccc4c(c3)OCCO4)o2)c1
RAW264.7 [1]
  deltaA: 1.22
RAW264.7 [2]
  inhibition (INH): -42.39%

## COc1cccc(Cc2nnc(-c3ccc4c(c3)OCCO4)o2)c1
RAW264.7 [1]
  deltaA: 0.76
RAW264.7 [2]
  inhibition (INH): 21.66%

## Clc1ccc(OCc2nnc(-c3ccc4c(c3)OCCO4)o2)cc1
RAW264.7 [1]
  deltaA: 0.89
RAW264.7 [2]
  inhibition (INH): 10.49%
[3]
  IC50: 2160 nM

## O=[N+]([O-])c1cccc(-c2nnc(-c3ccc4c(c3)OCCO4)o2)c1
RAW264.7 [1]
  deltaA: 0.73
RAW264.7 [2]
  inhibition (INH): -33.82%

## c1ccc(Cc2nnc(-c3ccc4c(c3)OCCO4)o2)cc1
RAW264.7 [1]
  deltaA: 0.45
RAW264.7 [2]
  inhibition (INH): -3.63%

## O=[N+]([O-])c1ccc(-c2nnc(-c3ccc4c(c3)OCCO4)o2)cc1
RAW264.7 [1]
  deltaA: 0.57
RAW264.7 [2]
  inhibition (INH): 1.34%

## Cc1ccccc1-c1nnc(-c2ccc3c(c2)OCCO3)o1
RAW264.7 [1]
  deltaA: 1.03
RAW264.7 [2]
  inhibition (INH): 21.58%
[3]
  IC50: 100 nM
RAW264.7 [4]
  inhibition: inactive

## Clc1cccc(Cc2nnc(-c3ccc4c(c3)OCCO4)o2)c1
RAW264.7 [1]
  deltaA: 0.2
RAW264.7 [2]
  inhibition (INH): 23.7%
